# Source: ChEMBL document CHEMBL1649165, “Activity profile in vitro of micafungin against Spanish clinical isolates of common and emerging species of yeasts and molds” (2009)
# Experiments:
# Assay type in all cases: functional
# Trichosporon domesticum = test: Antimicrobial activity against Trichosporon mycotoxinivorans by broth microdilution method; conditions: Apiotrichum domesticum
# Method in brief: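 Spanish human clinical isolates were tested as nonfermentative yeasts by broth microdilution. The method strictly followed the EUCAST recommendations, with a minor modification to improve growth, and the read-out was the MIC.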
# [1] = test system: Cunninghamella bertholletiae; test: Antimicrobial activity against Cunninghamella bertholletiae by broth microdilution method
# Method in brief: (§1)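 Clinical mould isolates, tested by broth microdilution using the AFST-EUCAST reference method for filamentous fungi. For echinocandins, the endpoint was the minimum effective concentration: the lowest drug concentration giving aberrant hyphal growth, read with an inverted microscope.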
# Trichoderma = test: Antimicrobial activity against Trichoderma spp. by broth microdilution method
# Method in brief: (§2)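 Filamentous fungus clinical isolates tested by the AFST-EUCAST reference broth microdilution method for moulds. For echinocandins, the endpoint was the minimum effective concentration: the lowest drug concentration giving aberrant hyphal growth, read with an inverted microscope.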
# Aspergillus fumigatus = test: Antimicrobial activity against Aspergillus fumigatus by broth microdilution method; method in brief: as §1
# Paecilomyces variotii = test: Antimicrobial activity against Paecilomyces variotii by broth microdilution method; method in brief: as §2
# Candida metapsilosis = test: Antimicrobial activity against Candida metapsilosis by broth microdilution method; conditions: Lodderomyces metapsilosis
# Method in brief: (§3)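 Clinical isolates from human patients, tested by broth microdilution using the AFST-EUCAST reference procedure for fermentative yeasts. The MIC was read per that reference method.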
# Fusarium equiseti = test: Antimicrobial activity against Fusarium equiseti by broth microdilution method; method in brief: as §1
# [2] = test system: Meyerozyma guilliermondii; test: Antimicrobial activity against Candida guilliermondii by broth microdilution method; method in brief: as §3
# Trichosporon inkin = test: Antimicrobial activity against Trichosporon inkin by broth microdilution method
# Method in brief: (§4)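 Nonfermentative yeast clinical isolates (Rhodotorula, Trichosporon) tested by broth microdilution. The EUCAST yeast recommendations were followed strictly, with one minor modification to improve growth. MIC was read as the endpoint.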
# Ustilago = test: Antimicrobial activity against Ustilago spp by broth microdilution method
# [3] = Antimicrobial activity against Hormographiella aspergillata by broth microdilution method; conditions: Coprinopsis cinerea; method in brief: as §2
# Aspergillus nidulans = test: Antimicrobial activity against Aspergillus nidulans by broth microdilution method; method in brief: as §1
# Aspergillus = test: Antimicrobial activity against Aspergillus spp. by broth microdilution method; method in brief: as §1
# Candida orthopsilosis = test: Antimicrobial activity against Candida orthopsilosis by broth microdilution method; conditions: Lodderomyces orthopsilosis; method in brief: as §3
# Debaryomyces hansenii = test: Antimicrobial activity against Candida famata by broth microdilution method; method in brief: as §3
# Beauveria bassiana = test: Antimicrobial activity against Beauveria bassiana by broth microdilution method; method in brief: as §1
# [4] = Antimicrobial activity against Rhizopus microsporus by broth microdilution method; method in brief: as §2
# Aspergillus terreus = test: Antimicrobial activity against Aspergillus terreus by broth microdilution method; method in brief: as §1
# Wickerhamomyces anomalus = test: Antimicrobial activity against Candida pelliculosa by broth microdilution method; conditions: Hansenula anomala; method in brief: as §3
# Rhodotorula mucilaginosa = test: Antimicrobial activity against Rhodotorula mucilaginosa by broth microdilution method; method in brief: as §4
# Yarrowia lipolytica = test: Antimicrobial activity against Yarrowia lipolytica by broth microdilution method
# [5] = test system: Kazachstania pintolopesii; test: Antimicrobial activity against Candida pintolopesii by broth microdilution method; conditions: Arxiozyma pintolopesii; method in brief: as §3
# Cladosporium = test: Antimicrobial activity against Cladosporium spp. by broth microdilution method; method in brief: as §1
# Aspergillus flavus = test: Antimicrobial activity against Aspergillus flavus by broth microdilution method; method in brief: as §1
# Acremonium sp. = test: Antimicrobial activity against Acremonium sp.by broth microdilution method; method in brief: as §1
# Alternaria alternata = test: Antimicrobial activity against Alternaria alternata by broth microdilution method; method in brief: as §1
# Trichosporon jirovecii = test: Antimicrobial activity against Trichosporon jirovecii by broth microdilution method; conditions: Cutaneotrichosporon jirovecii; method in brief: as §4
# [6] = test system: Cladophialophora bantiana; test: Antimicrobial activity against Cladophialophora bantiana by broth microdilution method; method in brief: as §1
# Mucor = test: Antimicrobial activity against Mucor spp.by broth microdilution method; method in brief: as §2
# Hortaea werneckii = test: Antimicrobial activity against Hortaea werneckii by broth microdilution method
# Candida tropicalis = test: Antimicrobial activity against Candida tropicalis by broth microdilution method; method in brief: as §3
# Rhizopus arrhizus = test: Antimicrobial activity against Rhizopus oryzae by broth microdilution method; method in brief: as §2
# Fusarium proliferatum = test: Antimicrobial activity against Fusarium proliferatum by broth microdilution method; method in brief: as §1
# Exophiala dermatitidis = test: Antimicrobial activity against Exophiala dermatitidis by broth microdilution method
# Aspergillus ustus = test: Antimicrobial activity against Aspergillus ustus by broth microdilution method; method in brief: as §1
# Nakaseomyces glabratus = test: Antimicrobial activity against Candida glabrata by broth microdilution method; method in brief: as §3
# Trichosporon dermatis = test: Antimicrobial activity against Trichosporon dermatis by broth microdilution method; conditions: Cutaneotrichosporon dermatis; method in brief: as §4
# Coprinellus domesticus = test: Antimicrobial activity against Hormographiella verticillata by broth microdilution method; method in brief: as §2
# Saksenaea vasiformis = test: Antimicrobial activity against Saksenaea vasiformis by broth microdilution method; method in brief: as §2
# Candida parapsilosis = test: Antimicrobial activity against Candida parapsilosis by broth microdilution method; conditions: Lodderomyces parapsilosis; method in brief: as §3
# Trichosporon = test: Antimicrobial activity against Trichosporon spp. by broth microdilution method; method in brief: as §4
# Diutina rugosa = test: Antimicrobial activity against Candida rugosa by broth microdilution method; method in brief: as §3
# Fusarium verticillioides = test: Antimicrobial activity against Fusarium verticillioides by broth microdilution method; method in brief: as §2
# Penicillium = test: Antimicrobial activity against Penicillium spp. by broth microdilution method; method in brief: as §2
# Rhodotorula glutinis = test: Antimicrobial activity against Rhodotorula glutinis by broth microdilution method; method in brief: as §4
compound,measurement,setting,value
CCC(C)n1ncn(-c2ccc(N3CCN(c4ccc(OCC5COC(Cn6cncn6)(c6ccc(Cl)cc6Cl)O5)cc4)CC3)cc2)c1=O (stereo not given) [ITRACONAZOLE],MIC50,Trichosporon domesticum,0.5 µg/mL
same,MIC90,Trichosporon domesticum,> 8 µg/mL
same,MIC50,[1],> 8 µg/mL
same,MIC90,[1],> 8 µg/mL
same,MIC50,Trichoderma,> 8 µg/mL
same,MIC90,Trichoderma,> 8 µg/mL
same,MIC50,Aspergillus fumigatus,0.25 µg/mL
same,MIC90,Aspergillus fumigatus,0.5 µg/mL
same,MIC50,Paecilomyces variotii,0.06 µg/mL
same,MIC90,Paecilomyces variotii,0.25 µg/mL
same,MIC50,Candida metapsilosis,0.12 µg/mL
same,MIC90,Candida metapsilosis,> 8 µg/mL
same,MIC50,Fusarium equiseti,> 8 µg/mL
same,MIC90,Fusarium equiseti,> 8 µg/mL
same,MIC50,[2],0.25 µg/mL
same,MIC90,[2],> 8 µg/mL
same,MIC50,Trichosporon inkin,0.12 µg/mL
same,MIC90,Trichosporon inkin,0.25 µg/mL
same,MIC50,Ustilago,0.5 µg/mL
same,MIC90,Ustilago,> 8 µg/mL
same,MIC50,[3],> 8 µg/mL
same,MIC90,[3],> 8 µg/mL
same,MIC50,Aspergillus nidulans,0.25 µg/mL
same,MIC90,Aspergillus nidulans,0.5 µg/mL
same,MIC50,Aspergillus,0.5 µg/mL
same,MIC90,Aspergillus,> 8 µg/mL
same,MIC50,Candida orthopsilosis,0.12 µg/mL
same,MIC90,Candida orthopsilosis,> 8 µg/mL
same,MIC50,Debaryomyces hansenii,0.12 µg/mL
same,MIC90,Debaryomyces hansenii,> 8 µg/mL
same,MIC50,Beauveria bassiana,> 8 µg/mL
same,MIC90,Beauveria bassiana,> 8 µg/mL
same,MIC50,[4],> 8 µg/mL
same,MIC90,[4],> 8 µg/mL
same,MIC50,Aspergillus terreus,0.25 µg/mL
same,MIC90,Aspergillus terreus,0.5 µg/mL
same,MIC50,Wickerhamomyces anomalus,0.12 µg/mL
same,MIC90,Wickerhamomyces anomalus,> 8 µg/mL
same,MIC50,Rhodotorula mucilaginosa,8 µg/mL
same,MIC90,Rhodotorula mucilaginosa,> 8 µg/mL
same,MIC50,Yarrowia lipolytica,0.5 µg/mL
same,MIC90,Yarrowia lipolytica,> 8 µg/mL
same,MIC50,[5],0.12 µg/mL
same,MIC90,[5],> 8 µg/mL
same,MIC50,Cladosporium,0.12 µg/mL
same,MIC90,Cladosporium,> 8 µg/mL
same,MIC50,Aspergillus flavus,0.25 µg/mL
same,MIC90,Aspergillus flavus,0.5 µg/mL
same,MIC50,Acremonium sp.,> 8 µg/mL
same,MIC90,Acremonium sp.,> 8 µg/mL
same,MIC50,Alternaria alternata,0.5 µg/mL
same,MIC90,Alternaria alternata,> 8 µg/mL
same,MIC50,Trichosporon jirovecii,0.5 µg/mL
same,MIC90,Trichosporon jirovecii,> 8 µg/mL
same,MIC50,[6],0.12 µg/mL
same,MIC90,[6],> 8 µg/mL
same,MIC50,Mucor,> 8 µg/mL
same,MIC90,Mucor,> 8 µg/mL
same,MIC50,Hortaea werneckii,0.12 µg/mL
same,MIC90,Hortaea werneckii,> 8 µg/mL
same,MIC50,Candida tropicalis,0.02 µg/mL
same,MIC90,Candida tropicalis,0.06 µg/mL
same,MIC50,Rhizopus arrhizus,4 µg/mL
same,MIC90,Rhizopus arrhizus,> 8 µg/mL
same,MIC50,Fusarium proliferatum,> 8 µg/mL
same,MIC90,Fusarium proliferatum,> 8 µg/mL
same,MIC50,Exophiala dermatitidis,0.12 µg/mL
same,MIC90,Exophiala dermatitidis,> 8 µg/mL
same,MIC50,Aspergillus ustus,0.5 µg/mL
same,MIC90,Aspergillus ustus,> 8 µg/mL
same,MIC50,Nakaseomyces glabratus,0.25 µg/mL
same,MIC90,Nakaseomyces glabratus,1 µg/mL
same,MIC50,Trichosporon dermatis,0.5 µg/mL
same,MIC90,Trichosporon dermatis,> 8 µg/mL
same,MIC50,Coprinellus domesticus,> 8 µg/mL
same,MIC90,Coprinellus domesticus,> 8 µg/mL
same,MIC50,Saksenaea vasiformis,> 8 µg/mL
same,MIC90,Saksenaea vasiformis,> 8 µg/mL
same,MIC50,Candida parapsilosis,0.02 µg/mL
same,MIC90,Candida parapsilosis,0.03 µg/mL
same,MIC50,Trichosporon,0.5 µg/mL
same,MIC90,Trichosporon,> 8 µg/mL
same,MIC50,Diutina rugosa,0.12 µg/mL
same,MIC90,Diutina rugosa,> 8 µg/mL
same,MIC50,Fusarium verticillioides,> 8 µg/mL
same,MIC90,Fusarium verticillioides,> 8 µg/mL
same,MIC50,Penicillium,0.5 µg/mL
same,MIC90,Penicillium,> 8 µg/mL
same,MIC50,Rhodotorula glutinis,0.5 µg/mL
same,MIC90,Rhodotorula glutinis,> 8 µg/mL
